STAT3 activator: activators of IL-6 induced STAT3 signaling | U3A cells, IL-6 STAT3-luciferase reporter, luminescence; 100% = signal with IL-6 EC80 alone | activation (% of control), % at 5.6 µM | 190,000 compounds, 0.91% hits | AID 871;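 active = activation above the screen-wide mean of compound activation plus 3 SD, cut at about 130% in these data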
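Material: STAT3-luciferase reporter U3A cells; Probe or stimulus: IL-6 (33 ng/mL); Incubation: compound pre-incubation 1 h before IL-6, then 6 h stimulation at 37 °C; Technique: luminescence from STAT3-driven luciferase reporter; Evaluation: % activation versus median of IL-6-stimulated wells; Controls: IL-6-only high control.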
STAT1 blocker: inhibitors of IFN-gamma induced STAT1 signaling. 200,000 compounds, 0.35% hits. NIH 3T3 STAT1-luciferase reporter, luminescence. inhibition, % at 5.5 µM;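 active = inhibition above a set limit, the mean inhibition across all tested compounds plus 3 SD, cut at about 34% in these data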
STAT3 inh-1: STAT3 signaling inhibition; U3A cells, IL-6 STAT3-luciferase reporter, luminescence; host cell line lacks STAT1; inhibition, % at 5.5 µM; 190,000 compounds, 0.89% hits; AID 862;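 active = inhibition above the mean inhibition across all screened compounds plus 3 SD, cut at about 44% in these data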
STAT1 activator: increases IFN-gamma driven STAT1 reporter signal. NIH 3T3 STAT1-luciferase reporter, luminescence; 100% = IFN-gamma alone, no compound. activation (% of control), % at 5.5 µM. 200,000 compounds, 2.6% hits. AID 932;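 active = activation above the screen-wide mean activation plus 3 SD, cut at about 130% in these data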
NF-kB neuron act: NF-kB expression increase, human neuronal cells; NF-kB reporter expression; active compounds read high; fold change at 12.5 µM; 190,000 compounds, 1.6% hits; in the data active = fold change above about 3.3
APP 5'UTR act: APP 5'UTR luciferase reporter activation. SH-SY5Y APP 5'UTR luciferase reporter, luminescence; zero percent = DMSO vehicle wells. activation, % at 2 µM. 190,000 compounds, 1% hits;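 active = activation above a set limit, based on mean plus 3 SD of controls, cut at about 140% in these data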
STAT3 inh-2: confirmation of STAT3 signaling inhibitors. U3A cells, IL-6 STAT3 luciferase reporter, luminescence; cell line lacks STAT1. AID 1265. 1,200 compounds, 45% hits. inhibition, % at 5.7 µM. shares compounds with STAT3 inh-1;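 active = inhibition above the hit cutoff computed for the primary STAT3 screen, cut at about 44% in these data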
NFkB inh STAT3ct: NF-kappaB inhibition in STAT3 inhibitor counter-screen; shares compounds with STAT3 inh-1; inhibition, % at 5.7 µM; HEK293T NF-kB luciferase reporter, TNF-alpha induced; 1,200 compounds, 36% hits;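 active = inhibition above the mean of solvent-only control wells plus 3 SD, cutoff set per campaign, cut at about 13% in these data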
STAT1 inh STAT3c: counter-screen for STAT3 inhibitors: STAT1 inhibition; NIH 3T3 STAT1-luciferase reporter, IFN-gamma induced, luminescence; 1,200 compounds, 27% hits; shares compounds with STAT3 inh-1; inhibition, % at 5.7 µM; AID 1317;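 active = inhibition above the mean plus 3 SD of solvent-only control wells, limit set per screening run, cut at about 16% in these data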
STAT1 activ conf: confirmation of STAT1 signaling activators; NIH 3T3 STAT1-luciferase reporter, IFN-gamma potentiation, luminescence; 100% = IFN-gamma EC80 alone, no compound; shares compounds with STAT1 activator; activation (% of control), % at 5.7 µM; 1,200 compounds, 97% hits;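 active = activation above a set limit carried over from the earlier primary STAT1 screen, cut at about 140% in these data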
NFkB act: NF-kappaB activation in STAT1 activator counter-screen | shares compounds with STAT1 activator | HEK293T NF-kB luciferase reporter, TNF-alpha stimulated, luminescence; 100% = TNF-alpha with vehicle only | activation (% of control), % at 5.7 µM | 1,200 compounds, 43% hits | AID 1306;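 active = activation above the mean of solvent-only control wells plus 3 SD, set per campaign, cut at about 130% in these data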;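 also: TNF-alpha given at a submaximal dose yielding about 80% of full reporter signal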
STAT3 act 2: human STAT3 activation in STAT1 activator counter-screen. shares compounds with STAT1 activator. U3A cells STAT3-luciferase reporter, IL-6, luminescence; cells lack STAT1; 100 = IL-6 alone, no compound effect. activation (% of control), % at 5.7 µM. 1,200 compounds, 46% hits;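 active = activation above the solvent-only control well mean plus 3 SD, set per plate batch, cut at about 110% in these data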;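 also: higher means more STAT3 reporter activation so hits are non-selective activators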
Of the large screens only hits and unclear results are named; the others gave an inactive call (follow-up assays come after a bar, where shown). Most compounds without a hit are left out; they make up all but 4.9% or so of the library.

O=C(CSC(=S)N1CCCCC1)c1ccccc1	STAT3 inh-1 65, NF-kB neuron act 3.3, APP 5'UTR act 242 | STAT3 inh-2 inactive | NFkB inh STAT3ct inactive | STAT1 inh STAT3c inactive
O=C(Nc1ccc2oc(-c3ccccc3)nc2c1)c1ccncc1	STAT3 inh-1 46 | STAT3 inh-2 inactive | NFkB inh STAT3ct inactive | STAT1 inh STAT3c inactive
Cn1c(CNc2nc3ccccc3n2CCN2CCCCC2)nc2ccccc21	none
CC1C/C(=C/c2ccccn2)C(=O)/C(=C/c2ccccn2)C1 (stereo not drawn)	STAT3 inh-1 56, STAT1 activator 235 | STAT3 inh-2 inactive | NFkB inh STAT3ct inactive | STAT1 inh STAT3c inactive | STAT1 activ conf inactive | NFkB act inactive | STAT3 act 2 inactive
O=S(=O)(c1ccc(-c2csc(-c3cccnc3)n2)cc1)N1CCOCC1	none
COc1ccc(-c2cc(C(=O)N3CCN(Cc4ccccc4)CC3)no2)cc1OC	none
O=C(Cc1cn(Cc2cccc(Cl)c2)c2ccccc12)N1CCCCCC1	none
COCCNC(=S)N/N=C(\C)c1cccc(OC)c1	none
Clc1ccc2c(NCc3ccco3)ncnc2c1	none
COC(=O)c1cn[nH]c1NC(=S)Nc1ccc(C)cc1Cl	STAT3 inh-1 50, STAT1 activator 170, APP 5'UTR act 169 | STAT3 inh-2 inactive | NFkB inh STAT3ct inactive | STAT1 inh STAT3c inactive | STAT1 activ conf 307 | NFkB act inactive | STAT3 act 2 inactive
Cc1nc2ccccc2cc1OCc1ccc(Cl)cc1	STAT3 inh-1 70.6 (no result: APP 5'UTR act) | STAT3 inh-2 80.3 | NFkB inh STAT3ct 13.4 | STAT1 inh STAT3c inactive
O=c1c2c(nc3cc(-c4ccc(F)cc4)[nH]n13)CCCC2	STAT3 inh-1 53, STAT1 activator 177, NF-kB neuron act 3.4, APP 5'UTR act 168 | STAT3 inh-2 inactive | NFkB inh STAT3ct inactive | STAT1 inh STAT3c inactive | STAT1 activ conf 240 | NFkB act inactive | STAT3 act 2 inactive
Cc1ccc(-c2cc3nc4c(c(=O)n3[nH]2)CCCC4)cc1	STAT3 inh-1 44, STAT1 activator 174 (no result: NF-kB neuron act) | STAT3 inh-2 inactive | NFkB inh STAT3ct inactive | STAT1 inh STAT3c inactive | STAT1 activ conf 232 | NFkB act inactive | STAT3 act 2 inactive
O=C(Nc1ccccc1N1CCN(C(=O)c2ccccc2)CC1)c1cc(Br)ccc1Cl	none
Nn1cnnc1SCC(=O)Nc1ccc(C2CCCCC2)cc1	none
Cc1c(N2C(=O)/C(=C\c3ccc(N(C)C)cc3)N(C)C2=S)c(=O)n(-c2ccccc2)n1C	none
CC(C)(C)C1C/C(=C/c2ccccn2)C(=O)/C(=C/c2ccccn2)C1 (stereo not drawn)	STAT3 inh-1 48, STAT1 activator 221 | STAT3 inh-2 inactive | NFkB inh STAT3ct 52 | STAT1 inh STAT3c inactive | STAT1 activ conf 199 | NFkB act inactive | STAT3 act 2 inactive
CC1(C)CC(=O)C=C(NNC(=O)OC(C)(C)C)C1	none
C=CCOc1ccccc1CNc1cccc(F)c1	none
C/C(=N\NS(=O)(=O)c1ccc(C)cc1)c1ccc(C)s1	none

Source: PubChem BioAssay (several laboratories)
